Results reported in ChEMBL document CHEMBL3217705, “Synthesis and evaluation of stable substrate analogs as potential modulators of cyclodiphosphate synthase IspF” (Medchemcomm, 2013).
pIC50: −log10 of the molar value. Activity calls are given as the source filed them. No cut-off for these calls is given here.

Key:
[1] = target: T1, 2-C-methyl-D-erythritol 2,4-cyclodiphosphate synthase (Escherichia coli (strain K12)) (UniProt P62617); experiment: Inhibition of Escherichia coli IspF-MEP complex at 700 uM pre-incubated for 30 mins by HPLC based […] formation assay relative to untreated control
T1 sequence (whole entry): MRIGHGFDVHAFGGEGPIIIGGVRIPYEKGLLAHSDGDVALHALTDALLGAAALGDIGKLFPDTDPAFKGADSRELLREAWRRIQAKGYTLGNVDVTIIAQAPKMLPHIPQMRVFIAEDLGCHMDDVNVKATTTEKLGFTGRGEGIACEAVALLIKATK
Summary of the method: (§1)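 E. coli IspF alone or preformed IspF–MEP complex was incubated with 100 µM CDPME2P substrate. Test agents were present at 1000 µM or 700 µM, either without or after a 30 min pre-incubation. The rate of CMP formation was compared with a no-compound control run under the same pre-incubation; residual activity was taken after pre-incubation.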

[2] = target: T1, 2-C-methyl-D-erythritol 2,4-cyclodiphosphate synthase (Escherichia coli (strain K12)); experiment: Inhibition of Escherichia coli IspF-MEP complex at 700 uM by HPLC based […] formation assay; summary of the method: as §1
[3] = target: T2, 2-C-methyl-D-erythritol 2,4-cyclodiphosphate synthase (Escherichia coli (strain K12), UniProt P62617); experiment: Inhibition of Escherichia coli IspF-MEP complex by HPLC based […] formation assay
T2 sequence (P62617 whole entry): T1 sequence (whole entry)

[4] = target: T2, 2-C-methyl-D-erythritol 2,4-cyclodiphosphate synthase; experiment: Inhibition of Escherichia coli IspF by HPLC based […] formation assay
[5] = target: T1, 2-C-methyl-D-erythritol 2,4-cyclodiphosphate synthase (Escherichia coli (strain K12)); experiment: Activation of Escherichia coli IspF-MEP complex assessed as increase in rate of […] formation at 100 uM by HPLC based […] formation assay relative to untreated control
[6] = target: T1, 2-C-methyl-D-erythritol 2,4-cyclodiphosphate synthase (Escherichia coli (strain K12)); experiment: Activation of Escherichia coli IspF-MEP complex assessed as increase in rate of […] formation at 100 uM pre-incubated for 30 mins by HPLC based […] formation assay relative to untreated control
[7] = target: T1, 2-C-methyl-D-erythritol 2,4-cyclodiphosphate synthase (Escherichia coli (strain K12)); experiment: Activation of Escherichia coli IspF assessed as increase in rate of […] formation at 100 uM pre-incubated for 30 mins by HPLC based […] formation assay relative to untreated control
[8] = target: T1, 2-C-methyl-D-erythritol 2,4-cyclodiphosphate synthase (Escherichia coli (strain K12)); experiment: Activation of Escherichia coli IspF assessed as residual enzyme activity at 500 uM pre-incubated for 30 mins by HPLC based CMP formation assay
[9] = target: T1, 2-C-methyl-D-erythritol 2,4-cyclodiphosphate synthase (Escherichia coli (strain K12)); experiment: Inhibition of Escherichia coli IspF-MEP complex at 100 uM pre-incubated for 30 mins by HPLC based […] formation assay
[10] = target: T1, 2-C-methyl-D-erythritol 2,4-cyclodiphosphate synthase (Escherichia coli (strain K12)); experiment: Inhibition of Escherichia coli IspF at 500 uM by HPLC based CMP formation assay
[11] = target: T1, 2-C-methyl-D-erythritol 2,4-cyclodiphosphate synthase (Escherichia coli (strain K12)); experiment: Inhibition of Escherichia coli IspF-MEP complex at 500 uM by HPLC based CMP formation assay; conditions: TDE = time-dependent effect
[12] = target: T1, 2-C-methyl-D-erythritol 2,4-cyclodiphosphate synthase (Escherichia coli (strain K12)); experiment: Activation of Escherichia coli IspF-MEP complex assessed as increase in rate of […] formation at 1000 uM pre-incubated for 30 mins by HPLC based […] formation assay relative to untreated control; summary of the method: as §1
[13] = target: T1, 2-C-methyl-D-erythritol 2,4-cyclodiphosphate synthase (Escherichia coli (strain K12)); experiment: Activation of Escherichia coli IspF-MEP complex assessed as increase in rate of […] formation at 1000 uM by HPLC based […] formation assay relative to untreated control; summary of the method: as §1
[14] = target: T1, 2-C-methyl-D-erythritol 2,4-cyclodiphosphate synthase (Escherichia coli (strain K12)); experiment: Activation of Escherichia coli IspF assessed as increase in rate of […] formation at 1000 uM pre-incubated for 30 mins by HPLC based […] formation assay relative to untreated control; summary of the method: as §1
[15] = target: T1, 2-C-methyl-D-erythritol 2,4-cyclodiphosphate synthase (Escherichia coli (strain K12)); experiment: Activation of Escherichia coli IspF assessed as assessed as residual enzyme activity at 1000 uM pre-incubated for 30 mins by HPLC based […] formation assay relative to untreated control; summary of the method: as §1
[16] = target: T1, 2-C-methyl-D-erythritol 2,4-cyclodiphosphate synthase (Escherichia coli (strain K12)); experiment: Activation of Escherichia coli IspF assessed as increase in rate of […] formation at 1000 uM by HPLC based […] formation assay relative to untreated control
Summary of the method: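 IspF activity was read as the rate of CMP formation from 100 µM CDPME2P, with the test compound at 1000 µM. The rate is expressed relative to a control run without compound.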

## Nc1ccn([C@@H]2O[C@H](COP(=O)(O)CP(=O)(O)O)[C@@H](O)[C@H]2O)c(=O)n1
[1]
  inhibition: 74%
[2]
  inhibition: 69%
[3]
  pIC50: 3.46
[4]
  pIC50: 3.10

## C[C@](O)(CO)[C@H](O)COP(=O)(O)CP(=O)(O)OC[C@H]1O[C@@H](n2ccc(N)nc2=O)[C@H](O)[C@@H]1O
[5]
  Activity: Active
[6]
  fold change (FC): 1.3
[7]
  fold change (FC): 2.2
[8]
  Activity: inactive

## C[C@](O)(CO)[C@H](O)COP(=O)(O)OP(=O)(O)OC[C@H]1O[C@@H](n2ccc(N)nc2=O)[C@H](O)[C@@H]1O
[5]
  Activity: inactive
[6]
  Activity: inactive
[7]
  Activity: inactive
[8]
  Activity: inactive

## C[C@@](CO)(OP(=O)(O)O)[C@H](O)COP(=O)(O)CP(=O)(O)OC[C@H]1O[C@@H](n2ccc(N)nc2=O)[C@H](O)[C@@H]1O
[7]
  fold change (FC): 7.6
[9]
  inhibition: 37%
[10]
  inhibition: inactive
[11]
  inhibition: tde
[8]
  Activity: 60%

## C[C@](O)(CO)[C@H](O)COP(=O)(O)CP(=O)(O)O
[12]
  Activity: inactive
[13]
  Activity: inactive
[14]
  fold change (FC): 8.7
[15]
  Activity: 54%
[16]
  fold change (FC): 1.8

## Nc1ccn([C@@H]2O[C@H](COP(=O)(O)OP(=O)(O)O)[C@@H](O)[C@H]2O)c(=O)n1
[2]
  inhibition: inactive
[4]
  pIC50: 3.11
